For assay [1], the system named is Mus musculus. In words: Anti-obesity activity in 16 hrs fasted C57BL/6 mouse supplemented with normal chow diet assessed as decrease in blood glucose level at 20 mg/kg/day, ip administered for 1 week measured after 30 mins by intraperitoneal glucose tolerance test. The format is functional, organism-based. The following applies: time 1.0 weeks. In a few lines: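 Male C57BL/6 mice on normal chow, 8 weeks old, given 20 mg·kg−1·day−1 ip daily for 7 days. After 16 h fasting, glucose 2 g/kg body weight ip; blood glucose read during the test. Mean ± SEM, n = 5–9; t test or ANOVA, P < 0.05.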

For assay [2], the system named is Mus musculus. Nature of the assay: Anti-obesity activity in C57BL/6 mouse supplemented with high fat diet assessed as decrease in body weight at 20 mg/kg/day, ip administered for 1 week. It counts as functional, organism-based. The following applies: time 1.0 weeks. In a few lines:
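Male C57BL/6 mice fed high-fat diet for 14 weeks from 5 weeks of age, then ip 20 mg·kg−1·day−1 for 7 days. Body weight, EchoMRI lean/fat mass, and random or 16 h-fasted blood glucose recorded, as the line states.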

Assay [3] has as its system Mus musculus. In words: Anti-obesity activity in C57BL/6 mouse supplemented with normal chow diet assessed as decrease in hepatic G6Pc mRNA expression at 20 mg/kg/day, ip administered for 1 week measured a by RT-qPCR assay. It counts as functional, organism-based. The following applies: time 1.0 weeks. A digest of the protocol: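 Liver G6Pc mRNA in 8-week-old normal-chow male C57BL/6 mice after 7 days ip at 20 mg·kg−1·day−1. Trizol RNA extraction, SYBR Green RT-qPCR. Mean ± SEM, n = 5–9.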

Assay [4] has as its system Mus musculus. Nature of the assay: Inhibition of lipogenesis in C57BL/6 mouse supplemented with normal chow diet assessed as decrease in ChREBP mRNA expression at 20 mg/kg/day, ip administered for 1 week measured by RT-qPCR assay. The format is functional, organism-based. The following applies: time 1.0 weeks. A digest of the protocol:
(§1)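 Eight-week-old male C57BL/6 mice on normal chow were given 20 mg·kg−1·day−1 ip daily for 7 days or vehicle. Epididymal WAT was collected. Lipogenic, adipogenic and fatty-acid-oxidation transcripts were quantified by Trizol extraction and SYBR Green RT-qPCR. FAS, ACC, PPARγ and C/EBPα protein were assessed by western blot. n = 5–9; mean ± SEM.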
For orientation: In qPCR the cycle at which signal appears reflects the starting amount.

The subject of assay [5] is Mus musculus. Nature of the assay: Inhibition of hepatic lipogenesis in C57BL/6 mouse supplemented with normal chow diet assessed as effect on CPT1alpha mRNA expression at 20 mg/kg/day, ip administered for 1 week measured by RT-qPCR assay. It counts as functional, organism-based. To be noted: time 1.0 weeks. A digest of the protocol:
(§2)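 Normal-chow male C57BL/6 mice, 8 weeks old, were injected ip at 20 mg·kg−1·day−1 daily for 7 days or given vehicle. Liver RNA was extracted with Trizol, and fatty-acid-oxidation gene transcripts were quantified by SYBR Green RT-qPCR. n = 5–9; mean ± SEM.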

The subject of assay [6] is Adipocyte. In words: Inhibition of lipogenesis in mouse adipocytes isolated stromal vascular cells assessed as decrease in ACC protein expression measured after 24 hrs by western blot analysis. It counts as functional, cell-based. In general terms: A western blot detects proteins with antibodies after separation by electrophoresis.
For assay [7], the system named is Mus musculus. Nature of the assay: Anti-obesity activity in 16 hrs fasted C57BL/6 mouse supplemented with normal chow diet assessed as decrease in blood glucose level at 20 mg/kg/day, ip administered for 1 week measured after 15 to 30 mins by pyruvate tolerance test. It counts as functional, organism-based. The following applies: time 1.0 weeks. In a few lines:
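Normal-chow male C57BL/6 mice (8 weeks old) dosed ip at 20 mg·kg−1·day−1 for 7 days. Pyruvate tolerance test: 16 h fast, then pyruvate 2 g/kg body weight ip, blood glucose followed over time. Mean ± SEM, n = 5–9.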

The subject of assay [8] is Adipocyte. Nature of the assay: Inhibition of lipogenesis in mouse adipocytes isolated stromal vascular cells assessed as decrease in FABP4 mRNA expression measured after 24 hrs by RT-qPCR assay. It counts as functional, cell-based. A digest of the protocol: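 Stromal vascular cells from inguinal WAT of C57BL/6 mice, grown in DMEM/F12 + 10% FBS at 37 °C, 10% CO2. At confluence, induced 48 h with 5 μg/ml insulin, 1 μM dexamethasone, 0.5 mM isobutylmethylxanthine, then 6 days in 5 μg/ml insulin; fully differentiated day 8. Mature adipocytes exposed to inhibitor 24 h. Total RNA by Trizol, SYBR Green RT-qPCR; protein by western blot.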

In assay [9] the test system is Hepatocyte. In words: Inhibition of glucogenesis in mouse primary hepatocytes stimulated with 100 uM 8-Br-cAMP assessed as effect on pTORC2 protein expression at 3 uM measured after 1 hr by western blot analysis. The format is functional, cell-based. In a few lines: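 Primary hepatocytes from C57BL/6 mice, isolated by two-step perfusion, were co-treated with 3 μM A-485 and 100 μM 8-Br-cAMP for 1 h. Phospho-CREB, phospho-AMPK and phospho-TORC2 were detected by western blot of cell lysates. Three independent experiments; mean ± SEM.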

For assay [10], the system named is Mus musculus. In words: Anti-obesity activity in C57BL/6 mouse supplemented with high fat diet assessed as decrease in hepatic G6Pc mRNA expression level at 20 mg/kg/day, ip administered for 1 week measured by RT-qPCR assay. The format is functional, organism-based. To be noted: time 1.0 weeks. In a few lines: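 Hepatic G6Pc mRNA in male C57BL/6 mice fed HFD for 14 weeks, then ip 20 mg·kg−1·day−1 for 7 days. Liver RNA extracted with Trizol; SYBR Green RT-qPCR.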

The test system of assay [11] is Mus musculus. In words: Inhibition of lipogenesis in C57BL/6 mouse supplemented with high-fat diet assessed as decrease in ChREBP mRNA expression at 20 mg/kg/day, ip administered for 1 week measured by RT-qPCR assay. It counts as functional, organism-based. The following applies: time 1.0 weeks. A digest of the protocol:
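Male C57BL/6 mice were fed high-fat diet for 14 weeks from 5 weeks of age, then injected ip with 20 mg·kg−1·day−1 for 7 days or given vehicle. Epididymal and inguinal WAT were weighed, examined by H&E, and analysed. Transcripts were measured by Trizol/SYBR Green RT-qPCR; proteins by western blot. n = 5–9; mean ± SEM.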

Assay [12] deals with Mus musculus. In words: Anti-obesity activity in C57BL/6 mouse supplemented with normal chow diet assessed as decrease in total fat mass at 20 mg/kg/day, ip administered for 1 week measured by EchoMRI live analysis. It counts as functional. To be noted: time 1 weeks. Details: scale not given: the % may be the effect or the level left. A digest of the protocol: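 Normal-chow male C57BL/6 mice, 8 weeks old, ip 20 mg·kg−1·day−1 daily for 7 days. Total lean and fat mass measured in live animals by EchoMRI. Mean ± SEM, n = 5–9.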

In assay [13] the test system is Hepatocyte. Nature of the assay: Inhibition of lipogenesis in mouse primary hepatocytes assessed as decrease in ChREBP protein expression at 3 uM in presence of 100 nM insulin and 5 to 25 mM glucose measured after 18 hrs by western blot analysis. It counts as functional, cell-based.
Assay [14] concerns Mus musculus. In words: Inhibition of lipogenesis in C57BL/6 mouse supplemented with normal chow diet assessed as effect on ACADVL mRNA expression at 20 mg/kg/day, ip administered for 1 week measured by RT-qPCR assay. The following applies: time 1.0 weeks. It counts as functional, organism-based. In a few lines: as §1
Assay [15] concerns Mus musculus. In words: Inhibition of lipogenesis in C57BL/6 mouse supplemented with normal chow diet assessed as effect on CPT1alpha mRNA expression at 20 mg/kg/day, ip administered for 1 week measured by RT-qPCR assay. To be noted: time 1.0 weeks. It counts as functional, organism-based. A digest of the protocol: as §1
The subject of assay [16] is Mus musculus. In words: Inhibition of hepatic lipogenesis in C57BL/6 mouse supplemented with normal chow diet assessed as effect on MCAD mRNA expression at 20 mg/kg/day, ip administered for 1 week measured by RT-qPCR assay. The following applies: time 1.0 weeks. The format is functional, organism-based. In a few lines:
as §2

In assay [17] the test system is Hepatocyte. In words: Inhibition of lipogenesis in mouse primary hepatocytes assessed as increase in ACO mRNA expression at 3 uM in presence of 100 nM insulin and 5 to 25 mM glucose measured after 18 hrs by RT-qPCR assay. It counts as functional, cell-based. A digest of the protocol: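 Primary hepatocytes isolated from C57BL/6 mice by two-step perfusion. Cells incubated 18 h with 3 μM inhibitor, with 0 or 100 nM insulin and 5 or 25 mM glucose. Transcripts quantified by SYBR Green RT-qPCR after Trizol RNA extraction; proteins by western blot of lysates. Mean ± SEM.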

Activity calls are given as the source filed them. The calls are words filed in the database; no cut-off is given here.

Consider `CNC(=O)Nc1ccc2c(c1)CCS21OC(=O)N(CC(=O)N(Cc2ccc(F)cc2)[C@@H](C)C(F)(F)F)C1=O` (some centres not stated), for which the outcome in assay [1], in assay [2], in assay [3], in assay [7] and in [10] was Active. For the same compound, the inhibition entry in assay [4], in assay [6], in assay [8], in [11], in assay [13] and in assay [17] was “Active” each time. For the same compound, the inhibition result in assay [5], in assay [9], in assay [14], in assay [15] and in assay [16] was “inactive” each time. In addition, the Activity in assay [12] is recorded as about 14%.

(Values after ChEMBL document CHEMBL5674890, “Selective inhibition of CBP/p300 HAT by A-485 results in suppression of lipogenesis and hepatic gluconeogenesis” (Cell Death Dis, 2020).)
